We go through eleven compounds from ChEMBL document CHEMBL1149688, “Tetrapeptide inhibitors of the glutamate vesicular transporter (VGLUT)” (Bioorg Med Chem Lett, 2007).

Active and inactive are the calls of the source. The calls are words filed in the database; no cut-off is given here.

Tested on in one assay: not listed separately
The assay is described as follows: Inhibition of [3H]glutamate uptake at VGLUT in rat brain synaptic vesicles. The assay is classed as tissue-based. Summed up: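 Rat brain synaptic vesicles (approx. 0.1 mg protein) were incubated with ³H-L-glutamate (0.25 mM) and inhibitor over 0.01-5 mM, and the assay was started by adding substrate. IC50 values were taken from non-linear regression of sigmoidal dose-response curves and converted to Ki with the Cheng-Prusoff relationship, as mean ± s.e.m. (n = 3).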
For `CC[C@H](C)[C@H](NC(=O)[C@H](N)CCC(N)=O)C(=O)N[C@H](CCC(=O)O)C(=O)N[C@@H](Cc1c[nH]c2ccccc12)C(=O)O`, the IC50 (usually the concentration that inhibits the measured activity by half) worked out at 864 µM and the affinity, expressed as Ki, was 828 µM.

For the next assay, the species on record is Rattus norvegicus. The assay is described as follows: Inhibition of v-ATPase activity in rat brain synaptic vesicles. The assay is classed as tissue-based.
Take `CCC(C)C(NC(=O)C(N)CCC(N)=O)C(=O)NC(CCC(=O)O)C(=O)NC(Cc1c[nH]c2ccccc12)C(=O)O` (racemic): the result was inactive.

With `NC(=O)CC(NC(=O)C(N)Cc1c[nH]c2ccccc12)C(=O)NC(CCC(=O)O)C(=O)NC(Cc1ccccc1)C(=O)O` (racemic), the result was inactive.

Another assay deals with VGLUT (Rattus norvegicus). The experiment in a line: Inhibition of [3H]glutamate uptake at VGLUT in rat brain synaptic vesicles relative to control; values are per cent of control. More on the design: concentration or dose not given beside the values.
For the compound `CC[C@H](C)[C@@H](NC(=O)[C@H](N)CCC(N)=O)C(=O)N[C@H](CCC(=O)O)C(=O)N[C@H](Cc1c[nH]c2ccccc12)C(=O)O`, the level, % of control amounted to 63%.

In turn, `NC(=O)CCC(N)C(=O)NC(Cc1c[nH]c2ccccc12)C(=O)NC(CCC(=O)O)C(=O)NC(Cc1c[nH]c2ccccc12)C(=O)O` (racemic) displayed a level, % of control of 66%.

`NC(=O)C[C@H](NC(=O)[C@H](N)Cc1c[nH]c2ccccc12)C(=O)N[C@H](CCC(=O)O)C(=O)N[C@H](Cc1ccccc1)C(=O)O` came in with a level, % of control of 41%.

`CC[C@H](C)[C@@H](NC(=O)[C@H](N)CCC(N)=O)C(=O)N[C@@H](CCC(=O)O)C(=O)N[C@H](Cc1c[nH]c2ccccc12)C(=O)O` displayed a level, % of control of 35%.

With `CC[C@H](C)[C@@H](NC(=O)[C@@H](N)CCC(N)=O)C(=O)N[C@@H](CCC(=O)O)C(=O)N[C@@H](Cc1c[nH]c2ccccc12)C(=O)O`, the level, % of control is 69%.

In turn, `CCC(C)C(NC(=O)C(N)CCC(N)=O)C(=O)NC(CCC(=O)O)C(=O)NC(Cc1c[nH]c2ccccc12)C(=O)O` (racemic) registered a level, % of control of 38%.

In the case of `CC[C@H](C)[C@@H](NC(=O)[C@@H](N)CCC(N)=O)C(=O)N[C@H](CCC(=O)O)C(=O)N[C@H](Cc1c[nH]c2ccccc12)C(=O)O`, the level, % of control was determined as 60%.

Turning to `NC(=O)CC(NC(=O)C(N)Cc1c[nH]c2ccccc12)C(=O)NC(CCC(=O)O)C(=O)NC(Cc1ccccc1)C(=O)O` (racemic), the level, % of control amounted to 13%.

`CC[C@H](C)[C@@H](NC(=O)[C@@H](N)CCC(N)=O)C(=O)N[C@@H](CCC(=O)O)C(=O)N[C@H](Cc1c[nH]c2ccccc12)C(=O)O` returned a level, % of control of 28%.

As to `CC[C@H](C)[C@H](NC(=O)[C@@H](N)CCC(N)=O)C(=O)N[C@H](CCC(=O)O)C(=O)N[C@@H](Cc1c[nH]c2ccccc12)C(=O)O`, the level, % of control turned out to be 82%.
